GPR7 antag = GPR7 receptor antagonists, primary screen, cell-based, fluorescence, single concentration | 290,000 compounds, 1.1% hits | inhibition, % at 4.4 µM | GPR7-expressing cells, fluorescence antagonist assay | Neuropeptides B/W receptor type 1 (Homo sapiens), P48145; in the data active = inhibition above about 16%, passing the limit was not always enough;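 note: cells stimulated with the agonist NPW; 0% = agonist with vehicle and 100% = vehicle without agonist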
Target sequence (P48145 whole entry, looked up): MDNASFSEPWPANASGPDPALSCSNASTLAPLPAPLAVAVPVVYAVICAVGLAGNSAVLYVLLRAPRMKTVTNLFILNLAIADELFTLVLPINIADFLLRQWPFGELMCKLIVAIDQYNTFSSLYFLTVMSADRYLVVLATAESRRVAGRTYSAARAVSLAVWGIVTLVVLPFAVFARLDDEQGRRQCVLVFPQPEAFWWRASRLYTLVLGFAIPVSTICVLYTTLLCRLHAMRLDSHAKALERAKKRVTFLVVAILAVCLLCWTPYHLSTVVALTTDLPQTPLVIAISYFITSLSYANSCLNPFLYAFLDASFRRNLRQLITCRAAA
OX1R antag-1 = OX1R (HCRTR1) antagonists, primary screen, fluorescence, CHO/OX1R cells, Fluo-8 calcium, orexin A; Orexin/Hypocretin receptor type 1 (Homo sapiens), O43613; Fluo-8 calcium fluorescence; inhibition, % at 5 µM; 330,000 compounds, 0.43% hits;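 active = inhibition above its plate's threshold, mean inhibition of all tested compounds on the plate plus 3 SD, cut at about 37% in these data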;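 note: 0% = orexin A challenge wells and 100% = SB-334867-A antagonist wells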
TAAR1 ag = human TAAR1 agonists, primary screen, Fluo-8 calcium fluorescence, CHO RD-HGA16 cells. activation, % at 3 µM. 360,000 compounds, 0.99% hits. vehicle wells 0%, saturating PEA agonist 100%. Trace amine-associated receptor 1 (Homo sapiens), Q96RJ0;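 active = activation above the mean activation of all test compounds in the run plus 3 SD, cut at about 38% in these data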
Target sequence (Q96RJ0 whole entry, looked up): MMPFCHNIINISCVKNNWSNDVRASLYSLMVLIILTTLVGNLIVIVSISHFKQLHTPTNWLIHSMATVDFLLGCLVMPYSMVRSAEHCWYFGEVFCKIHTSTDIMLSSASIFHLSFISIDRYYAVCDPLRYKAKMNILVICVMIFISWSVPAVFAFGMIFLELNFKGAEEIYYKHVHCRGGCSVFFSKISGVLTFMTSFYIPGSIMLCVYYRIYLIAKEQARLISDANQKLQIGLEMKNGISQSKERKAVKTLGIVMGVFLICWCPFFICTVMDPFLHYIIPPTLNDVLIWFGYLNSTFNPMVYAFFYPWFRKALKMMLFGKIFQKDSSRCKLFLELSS
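Repeats: no replicates (n 1) | Material: CHO-derived RD-HGA16 cells with stable Gα16 and human TAAR1 | Technique: Kinetic Fluo-8 calcium fluorescence | Schedule: 17-24 h seeding, 75 min 37 °C dye, 30 min RT | Evaluation: % activation from peak over basal fluorescence ratio, DMSO-to-PEA scaled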
OX1R antag-2 = antagonists of human orexin 1 receptor (OX1R); Orexin/Hypocretin receptor type 1 (Homo sapiens), O43613; OX1R-expressing cells, FRET antagonist read-out; inhibition, % at 6.6 µM; 330,000 compounds, 1.8% hits; in the data active = inhibition mostly above about 38%, no sharp cut-off; inactive = mostly below about 40%;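 note: 0% = agonist challenge alone and 100% = reference antagonist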
TAAR1 antagonist = human TAAR1 antagonists, primary screen, Fluo-8 calcium fluorescence, CHO RD-HGA16 cells; antagonist; Trace amine-associated receptor 1 (Homo sapiens), Q96RJ0; inhibition, % at 3 µM; 360,000 compounds, 1.5% hits; AID 624466, 2012;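 active = inhibition above a per-plate cutoff, the mean inhibition of test compounds on that plate plus 3 SD, cut at about 49% in these data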;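 note: 0% = DMSO plus EC80 beta-PEA response and 100% = DMSO alone without agonist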
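Test system: CHO RD-HGA16 cells bearing hTAAR1 | Reagent: β-PEA, EC80 | Compound dosing: 3 µM, single point | Schedule: Dye loading 75 min at 37 °C, then 30 min room temperature | Signal: Calcium fluorescence with Fluo-8 | Evaluation: Percent inhibition of PEA-evoked calcium signal, max/basal emission ratio | Control set: DMSO-only wells and EC80 β-PEA-stimulated wells | Repeats: Singlicate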
CHO parental Ca = ATP-evoked calcium signal inhibitors, parental CHO, primary screen, counter-screen for OX1R antagonist project, cell-based, fluorescence, Fluo-8 calcium dye; parental CHO-K1, ATP-induced calcium, Fluo-8 fluorescence; inhibition, % at 5.6 µM; 330,000 compounds, 0.63% hits; AID 463079, 2010;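 active = inhibition above that plate's mean sample inhibition plus 3 SD, cut at about 26% in these data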;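 note: 0% = ATP-challenged DMSO wells and 100% = DMSO wells without ATP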
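material = parental CHO cells | also added = ATP as calcium-mobilizing challenge | dosing = single point at 5.6 µM | detection = intracellular calcium via Fluo-8 no-wash fluorescent dye | read-out = % inhibition | benchmarks = low control ATP plus DMSO, high control DMSO only | repeats = one well per compound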
nonsel antag count = nonselective antagonists in TAAR1 counter-screen cells, counter-screen for hTAAR1 antagonist project, cell-based, fluorescence, calcium. inhibition, % at 3 µM. shares compounds with TAAR1 antagonist. counterscreen cell line, antagonist mode. 2,400 compounds, 77% hits; in the data active = inhibition above about 22%;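 note: CHO-Ga16 host cells stimulated with ATP at an EC80 level; 0% = agonist EC80 plus vehicle and 100% = vehicle without agonist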
TAAR1 ant conf = human TAAR1 antagonists, retest of hits, confirmation, cell-based, fluorescence. shares compounds with TAAR1 antagonist. TAAR1-expressing cells, fluorescence antagonist read-out. inhibition, % at 3 µM. 2,400 compounds, 40% hits; in the data active = inhibition above about 49%;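 note: CHO-Ga16 host cells challenged with agonist PEA near its EC80; 0% = agonist at EC80 plus vehicle and 100% = vehicle with no agonist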
Ga16 ag counter = calcium activation in Ga16-expressing cells, counter-screen for TAAR1 antagonist project, cell-based, fluorescence; shares compounds with TAAR1 antagonist; activation, % at 3 µM; 2,400 compounds, 18% hits; AID 651953, 2012; agonist counterscreen; in the data active = activation above about 12%;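 note: 0% = vehicle wells and 100% = saturating stimulus response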
TAAR1 ag count = TAAR1 activation by candidate antagonists – cell-based, fluorescence, counter-screen for TAAR1 antagonist project; shares compounds with TAAR1 antagonist; hTAAR1 cell line, agonist mode; activation, % at 3 µM; 2,400 compounds, 2% hits; in the data active = activation above about 37%;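 note: CHO cells stably expressing TAAR1 with calcium dye readout; 0% = DMSO vehicle and 100% = full agonist response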
An asterisk follows results filed as active; . = no result given. Compounds with a hit are over-represented: about 4.5% of the library has one in this group of screens.

SMILES	GPR7 antag	OX1R antag-1	TAAR1 ag	OX1R antag-2	TAAR1 antagonist	CHO parental Ca	nonsel antag count	TAAR1 ant conf	Ga16 ag counter	TAAR1 ag count
CCN1/C(=C/C=C/C=C/C=C/c2sc3ccccc3[n+]2CC)Sc2ccccc21	2	0	-1	0	-9	1	.	.	.	.
CC(C)(Cc1ccc(O)cc1)NC(=O)CC(=O)N/N=C/c1ccc(Cl)cc1	13	-11	29	11	74*	-20	21	80*	4	43*
Cc1cc(C)c2c(N)c(C(=O)c3ccc(Cl)cc3Cl)sc2n1	-5	-13	2	16	76*	-22	37*	55*	7	3
O=[N+]([O-])c1ccc(-c2c(-c3ccccc3)ncc3ccc(F)cc23)cc1	.	-1	0	15	74*	-25	19	66*	-1	-2
O=C(CCc1ccccc1)c1c(O)cc(O)cc1O	.	2	3	16	68*	4	25*	30	4	1
COc1ccc(C#Cc2c(-c3ccccc3OC)oc3ccccc23)cc1	.	.	6	.	-3	.	.	.	.	.
Brc1ccc(Nc2nc(-c3cccnc3)cs2)cc1	-1	-26	-1	59	14	17	.	.	.	.
CC1(c2nnc(-c3ccc(F)cc3)o2)CC(c2c(Cl)cccc2Cl)=NO1 (stereo not drawn)	.	-24	5	43	47	-26	.	.	.	.
Cc1c(C(=O)NCc2ccco2)sc2nc(-c3ccccc3)cn12	1	-12	8	23	14	-10	.	.	.	.
COc1cccc(C(=O)NCC(c2cccs2)N2CCOCC2)c1 (stereo not drawn)	.	-4	-3	0	100*	-6	13	-2	1	5
Cc1cc(N2CCNC[C@@H]2C)ccc1N1CCN(Cc2ccccc2)[C@H](C)C1	.	.	10	.	-8	.	.	.	.	.
CC(C)(O)C(O)COc1c2ccoc2cc2oc(=O)ccc12 (stereo not drawn)	-15	2	2	12	-6	-4	.	.	.	.
Fc1ccc2cnc(-c3ccccc3)c(-c3cc(C(F)(F)F)cc(C(F)(F)F)c3)c2c1	.	-24	3	15	-21	-42	.	.	.	.
CCN(CC)S(=O)(=O)c1ccc(C(O)=C(C#N)c2nc3ccccc3n2C)cc1	.	.	16	.	66*	.	30*	59*	13*	15
O=C(O)CN1C(=O)C2C3CCC(C3)C2C1=O (stereo not drawn)	.	.	1	.	-5	.	.	.	.	.
CC(=O)Nn1c(COc2ccccc2C)nc2ccccc2c1=O	23	-2	6	16	-1	-4	.	.	.	.
C/C(=N\NC(=O)c1cc2ccccc2cc1O)c1cc2ccccc2o1	-10	4	19	8	60*	-6	62*	88*	37*	34
NC(=O)c1cccc(-c2coc3c(C(=O)NCCc4ccccc4)cccc23)c1	.	.	6	.	64*	.	36*	45	6	6
CCOC(=O)C1(C)CCCN1C(=O)c1cc(F)ccc1C (stereo not drawn)	.	.	2	.	4	.	.	.	.	.
CCN(CC)CC(O)COc1ccccc1C(=O)CCc1ccccc1 (stereo not drawn)	3	-21	2	-2	-1	-26	.	.	.	.
COc1ccccc1NC(=O)N(Cc1cc2cc(OC)c(OC)cc2[nH]c1=O)CC1CCCO1 (stereo not drawn)	-10	-22	2	6	12	-31	.	.	.	.
CSc1sccc1/C=C(/C#N)C(=O)c1ccco1	-3	-30	3	5	50*	-5	33*	57*	7	10
Cc1ccc(CNC(=O)c2cc(-c3ccccc3C)nn2CC2CC(c3cccnc3)=NO2)cc1 (stereo not drawn)	.	-16	12	-1	64*	-11	26*	34	5	10
COc1ccc(CNC(=O)c2nn(-c3ccccc3)cc2OC)cc1	-2	-19	12	10	-31	-16	.	.	.	.
COc1ccccc1NS(=O)(=O)c1cc(NC(=O)C(C)(C)C)ccc1N1CCOCC1	.	-23	20	14	72*	-19	29*	58*	10	10
O=C(Nc1ccc(Cn2cccn2)cc1)c1ccc(COc2ccccc2Br)cc1	-6	-2	6	44	88*	-10	37*	66*	7	7
O=C(Cn1cnc2c(nnn2-c2ccccc2)c1=O)NCc1ccc(F)cc1	-15	-8	1	-19	-21	0	.	.	.	.
O=C(NC(c1ccccc1)c1ccsc1)C1CCN(CCOc2ccc(Cl)cc2Cl)CC1 (stereo not drawn)	.	.	16	.	22	.	.	.	.	.
CC1CCN(C(=O)c2ccc(N(C)S(C)(=O)=O)cc2)CC1	5	-11	5	23	107*	-13	-3	-4	3	5
CCc1ccc2c(c1)NC(=O)C2(C)Cc1ccc(C(F)(F)F)nc1 (stereo not drawn)	.	.	1	.	-39	.	.	.	.	.

Assay outcomes from PubChem.
